Laboratory results as given in ChEMBL document CHEMBL1148054, “Chemical and bioactive constituents from Zanthoxylum simulans” (J Nat Prod, 1994).

How the values were obtained:
Assay type in all cases: functional
[1] = test system: HL-60; assay: Induction of terminal cell differentiation in human HL60 cells at 0.01 uM after 4 days by NBT reduction assay
Procedure, shortened: (§1)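 Log-phase HL-60 cells (RPMI 1640, 5% heat-inactivated calf serum, 37°, 5% CO2) were diluted to 1.2×10^5 cells/ml, preincubated 18 h, then treated 4 days with samples in DMSO (final 0.1%; DMSO controls). 10^6 cells were mixed 1:1 with fresh PBS holding 2 mg/ml NBT and 5 μg/ml TPA, 1 h at 37°. Formazan-positive cells were counted microscopically as % NBT-positive.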

[2] = test system: HL-60; assay: Induction of terminal cell differentiation in human HL60 cells assessed as cell viability at 1 uM by trypan blue exclusion method; settings: read-out: Activity
Procedure, shortened: (§2)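 HL-60 cells preincubated 18 h at 1.2×10^5 cells/ml, then exposed 4 days to samples in DMSO (final 0.1%). Viability by trypan blue exclusion: viable/(viable+dead)×100. Cell counts also taken after 4 days.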

[3] = test system: HL-60; assay: Induction of terminal cell differentiation in human HL60 cells assessed as inhibition of [3H]thymidine incorporation at 0.01 uM after 4 days; design: scale not given: the % may be the effect or the level left
Procedure, shortened: (§3)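 HL-60 cells were kept in RPMI 1640 with 5% heat-inactivated calf serum and penicillin/streptomycin at 37° under 5% CO2. Log-phase cells were diluted to 1.2×10^5 cells/ml and preincubated 18 h. Samples were added in DMSO (final 0.1%; vehicle controls matched) for 4 days. Aliquots then got 0.5 μCi/ml [3H]thymidine for 16 h more, were harvested and scintillation-counted. % incorporation per 10^6 cells = sample DPM / DMSO-control DPM.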

[4] = test system: HL-60; assay: Induction of terminal cell differentiation in human HL60 cells at 0.001 uM after 4 days by NBT reduction assay; procedure, shortened: as §1
[5] = test system: HL-60; assay: Induction of cell differentiation in human HL60 cells assessed as alpha naphthyl esterase activity at 1 uM after 4 days
Procedure, shortened: (§4)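 HL-60 cells in RPMI 1640 with 5% heat-inactivated calf serum at 37° under 5% CO2. Log-phase cells diluted to 1.2×10^5 cells/ml and preincubated 18 h, then samples added in DMSO (final 0.1%, DMSO controls). Cells scored after 4 days.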

[6] = test system: HL-60; assay: Induction of terminal cell differentiation in human HL60 cells assessed as naphthol AS-D chloroacetate esterase activity at 1 uM after 4 days
Procedure, shortened: (§5)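 HL-60 cells were grown in RPMI 1640 with 5% heat-inactivated calf serum at 37°, 5% CO2. They were diluted to 1.2×10^5 cells/ml, preincubated 18 h, then exposed 4 days to DMSO-dissolved samples (final DMSO 0.1%, matched vehicle controls). Specific esterase (naphthol AS-D chloroacetate) was scored cytochemically with a commercial kit as the percentage of differentiated cells.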

[7] = test system: HL-60; assay: Induction of terminal cell differentiation in human HL60 cells assessed as naphthol AS-D chloroacetate esterase activity at 0.1 uM after 4 days; procedure, shortened: as §5
[8] = test system: HL-60; assay: Induction of terminal cell differentiation in human HL60 cells assessed as cell viability at 0.01 uM by trypan blue exclusion method; settings: read-out: Activity; procedure, shortened: as §2
[9] = test system: HL-60; assay: Induction of terminal cell differentiation in human HL60 cells assessed as inhibition of [3H]thymidine incorporation at 0.0001 uM after 4 days; design: scale not given: the % may be the effect or the level left
Procedure, shortened: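 After 4-day sample treatment, 100 μl of HL-60 cells pulsed with 0.5 μCi/ml [3H]thymidine (65 Ci/mmol) for 16 h. Cells harvested and counted by liquid scintillation. Incorporation per 10^6 cells given as sample DPM divided by DMSO-control DPM.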

[10] = test system: HL-60; assay: Induction of terminal cell differentiation in human HL60 cells assessed as naphthol AS-D chloroacetate esterase activity at 0.001 uM after 4 days; procedure, shortened: as §5
[11] = test system: HL-60; assay: Induction of terminal cell differentiation in human HL60 cells assessed as cell viability at 0.0001 uM by trypan blue exclusion method; settings: read-out: Activity; procedure, shortened: as §2
[12] = test system: HL-60; assay: Induction of terminal cell differentiation in human HL60 cells at 0.0001 uM after 4 days by NBT reduction assay; procedure, shortened: as §1
[13] = test system: HL-60; assay: Induction of terminal cell differentiation in human HL60 cells assessed as naphthol AS-D chloroacetate esterase activity at 0.01 uM after 4 days; procedure, shortened: as §5
[14] = test system: HL-60; assay: Induction of terminal cell differentiation in human HL60 cells at 0.1 uM after 4 days by NBT reduction assay; procedure, shortened: as §1
[15] = test system: HL-60; assay: Induction of terminal cell differentiation in human HL60 cells assessed as naphthol AS-D chloroacetate esterase activity at 0.0001 uM after 4 days; procedure, shortened: as §5
[16] = test system: HL-60; assay: Induction of cell differentiation in human HL60 cells assessed as alpha naphthyl esterase activity at 0.001 uM after 4 days; procedure, shortened: as §4
[17] = test system: HL-60; assay: Induction of terminal cell differentiation in human HL60 cells at 1 uM after 4 days by NBT reduction assay; procedure, shortened: as §1
[18] = test system: HL-60; assay: Induction of terminal cell differentiation in human HL60 cells assessed as inhibition of [3H]thymidine incorporation at 1 uM after 4 days; design: scale not given: the % may be the effect or the level left; procedure, shortened: as §3
[19] = test system: HL-60; assay: Induction of terminal cell differentiation in human HL60 cells assessed as cell viability at 0.001 uM by trypan blue exclusion method; settings: read-out: Activity; procedure, shortened: as §2
[20] = test system: HL-60; assay: Induction of terminal cell differentiation in human HL60 cells assessed as inhibition of [3H]thymidine incorporation at 0.1 uM after 4 days; design: scale not given: the % may be the effect or the level left; procedure, shortened: as §3
[21] = test system: HL-60; assay: Induction of terminal cell differentiation in human HL60 cells assessed as cell viability at 0.1 uM by trypan blue exclusion method; settings: read-out: Activity; procedure, shortened: as §2
[22] = test system: HL-60; assay: Induction of terminal cell differentiation in human HL60 cells assessed as inhibition of [3H]thymidine incorporation at 0.001 uM after 4 days; design: scale not given: the % may be the effect or the level left; procedure, shortened: as §3
[23] = test system: HL-60; assay: Induction of cell differentiation in human HL60 cells assessed as alpha naphthyl esterase activity at 0.1 uM after 4 days; procedure, shortened: as §4
[24] = test system: HL-60; assay: Induction of cell differentiation in human HL60 cells assessed as alpha naphthyl esterase activity at 0.01 uM after 4 days; procedure, shortened: as §4
[25] = test system: HL-60; assay: Induction of cell differentiation in human HL60 cells assessed as alpha naphthyl esterase activity at 0.0001 uM after 4 days; procedure, shortened: as §4

`C=C1/C(=C\C=C2/CCC[C@]3(C)[C@@H]([C@H](C)CCCC(C)(C)O)CC[C@@H]23)C[C@@H](O)C[C@@H]1O` [CALCITRIOL] gave an Activity [1] of 73.3%, a viability at 1 µM [2] of 92% and an Activity [3] of 58.3%. The Activity [4] was 28.5%, the Activity [5] was 95.3% and the Activity [6] was 2%. The Activity [7] was 2%, the viability at 0.01 µM [8] was 97% and the Activity [9] was 6%. The Activity [10] was 4.6%, the viability at 0.0001 µM [11] was 98% and the Activity [12] was 8.8%. For the same compound, the Activity [13] was 4%, the Activity [14] was 80% and the Activity [15] was 5%. For the same compound, the Activity [16] was 14%, the Activity [17] was 90.5% and the Activity [18] was 95.3%. For the same compound, the viability at 0.001 µM [19] was 99%, the Activity [20] was 92% and the viability at 0.1 µM [21] was 95%. It also gave an Activity [22] of 32.3%, an Activity [23] of 90.1% and an Activity [24] of 68%. The Activity [25] was 2.5%.
